Results: PubChem BioAssay AID504382 (The Scripps Research Institute Molecular Screening Center, 2011)
About 460 (18%) of roughly 2,500 compounds were called active. Not all results are given here. Unmarked numbers belong to inactive results.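 How the source made its calls: active means mean activation above a cutoff of low control average plus 3 SD from the earlier screen (cut at about 12% in these data); inactive means the rest.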

Assay: compound fluorescence interference without thin filaments, confirmation, artefact control for cardiac RTF calcium sensitizer project, biochemical (AID 504382)
Conditions: IANBD fluorescence interference counterscreen, buffer, EC20 Ca2+; at 7.2 µM; stronger effect = higher value; scaled: EC20 calcium 0, EC100 calcium 100
Summary of the method: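 timing = compound incubation 15 min at 25 °C before fluorescence reading | technique = fluorescence at 480 nm excitation, 540 nm emission | evaluation = interference relative to controls | replication = triplicate wells per compound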

Structure (SMILES) | fluorescence artifact activation
O=c1c2ccccc2cnn1Cc1n[nH]c(=S)n1-c1ccccc1Cl | 2.78%
N#C/C(=C\c1ccc(N2CCCCC2)o1)C(N)=O | 2.99%
Cc1ccccc1S(=O)(=O)Cc1ccc(C(=O)NCCN(C)Cc2ccccc2)o1 | 11%
NC(=O)C1CCN(C(=O)c2ccc(-c3ccccc3)cc2)CC1 | 4.63%
COc1cc(OC)c(C2N(c3ccc(Cl)c(Cl)c3)C(=O)C3CCCN32)cc1OC (configuration not stated) | -0.1%
CC(C)(C)c1ccc(C(=O)NC(=S)Nc2ccc(N3CCOCC3)cc2)cc1 | 0.09%
COC(=O)CCCNC(=O)CCc1nnc(-c2ccc(-c3ccccc3)cc2)o1 | -0.05%
COc1ccc2c(Cl)c(C(=O)N/N=C3\CCCC(=O)C3)sc2c1 | 16.2% (active)
Cc1c(O)c2c3c(cccc3c1O)C(=O)N(c1ccccc1)C2=O | 6.04%
Cc1ccc(C2NC(=O)c3c(sc4c3CCN(C)C4)N2)s1 (configuration not stated) | 0%
O=[N+]([O-])c1ccc(NN=Cc2cccc3ccccc23)nc1 | 7.52%
Fc1ccc(CN2CC[C@H]3C=CCc4cccc(c43)C2)cc1 | 52.5% (active)
COc1ccccc1-c1nnc(SCC(=O)Nc2ccc3[nH]c(=O)[nH]c3c2)n1N | -0.06%
CC(=NNC(=O)c1ccncc1)c1ccc2ccccc2c1O | 0.08%
N#C/C(=C/c1ccc(N2CCCCC2)o1)C(=O)Nc1ccc(Cl)cc1 | 36.7% (active)
Cc1ccc(N/C=C2/Sc3ccccc3NC2=O)cc1 | 0.14%
CN(C)c1ccc(/C=C/c2nc3ccccc3c(=O)[nH]2)cc1 | 0.27%
O=C(N/N=C/c1ccc2c(c1)OCO2)/C(=C/c1ccc2c(c1)OCO2)NC(=O)c1ccccc1 | 0.46%
Cc1cc(N2CCCC2)ccc1/C=C1\NC(=S)N(C)C1=O | 5.61%
CN(C)C=NC(=O)c1cc(C(=O)c2ccccc2Cl)c[nH]1 | 0.08%
CC1=CC(=C(C#N)C#N)C=C(C)N1Cc1ccc(Cl)cc1 | 10.8%

Structure (SMILES) | fluorescence artifact activation
C=CCNC(=O)NC(=O)COC(=O)CC(NC(N)=O)c1ccc(Cl)cc1 (configuration not stated) | 50.5% (active)
CCOC(=O)CCC(=O)NCc1ccc2c(c1)cc(C)n2C | 0.01%
CCOC(=O)c1cc2c(=O)n3ccccc3nc2n(CCOC)c1=NC(=O)c1c(-c2c(F)cccc2Cl)noc1C | 0.12%
Nc1ccc2c3c(cccc13)-c1ccccc1-2 | 0.02%
Cc1ccc(CC2C(=O)N(c3ccc(C)cc3)C(=O)C2C)cc1 (configuration not stated) | 0.52%
COc1ccc(CNC(=O)C(C#N)c2nc3ccccc3nc2N2CCCC2)cc1 (configuration not stated) | -0.08%
COc1ccc(CNC(=O)c2sc(=S)n(-c3ccccc3)c2N)cc1 | 9.19%
Cc1onc(-c2c(F)cccc2Cl)c1C(N)=S | 6.57%
CCOC(=O)c1c(/N=C/c2cccc([N+](=O)[O-])c2O)sc(C)c1C | 2.1%
COc1ccc(Nc2cccc3ccccc23)cc1 | 53.2% (active)
COc1ccc(OC)c(/C=C2\N=C(c3ccccc3)OC2=O)c1 | 8.78%
COc1ccc(N(C(=O)c2ccc(C)cc2)S(=O)(=O)c2cccs2)cc1 | 54.9% (active)
CC1(C)CC(N2CCCC2)=CC(=[N+]2CCCCC2)C1 | 2.5%
COc1ccc(/C=[N+](\[O-])C2N(c3ccccc3)C(=S)SC2(C)C)cc1OC (configuration not stated) | 0.2%
Cc1ccc(C(=O)NN2C(=O)/C(=C/c3cn(C)c4ccccc34)SC2=S)cc1 | 7.41%
Cc1csc(NS(=O)(=O)c2cccc([N+](=O)[O-])c2)n1 | 0.08%
C[C@H](CO)N1C[C@H](C)[C@@H](CN(C)C(=O)Nc2ccc(F)cc2)Oc2ccc(NS(C)(=O)=O)cc2C1=O | 0.09%
N=c1oc2ccccc2cc1-c1nc(-c2ccccc2)cs1 | 0.03%
CN(C)S(=O)(=O)c1ccc(C(=O)Oc2cc(=O)[nH]c3ccccc23)cc1 | 0.2%
N#CC1(C#N)CC(C=O)=C(N)C1(C#N)CC(=O)c1ccc(F)cc1 (configuration not stated) | 2.93%
CCC(CC)NC(=O)Nc1ccccc1C | 0.09%

Structure (SMILES) | fluorescence artifact activation
O=C(c1ccccc1)N1CCN(CC#CC2(O)CCCCC2)CC1 | -0.05%
COc1ccccc1-[n+]1c(C)cc(/C=C2\Sc3ccccc3N2C)cc1C | 0.15%
CCCCN(C(=O)c1ccc2c(c1)OCCO2)c1c(N)n(CCCC)c(=O)[nH]c1=O | -0.02%
O=C(Nc1ccc(Cl)cn1)C1COc2ccccc2O1 (configuration not stated) | 14.7% (active)
Cc1ccc(-c2nc(N)n(C(=O)c3cccnc3)n2)cc1 | 57.1% (active)
CC(C)(C)OC(=O)N1CCC(Cc2cc(-c3cccnc3)no2)(C(=O)O)CC1 | 3.74%
COc1ccccc1-c1sc2ccccc2c1-c1ccc(Br)nc1 | 0.93%
COc1ccc(/C=C2\SC(c3ccc(C)cc3)=NC2=O)cc1OC | 0.1%
Nc1nc(SCC(=O)Nc2ccccc2)nc2nc3c(cc12)CCCC3 | 0.24%
Cc1nnc(SCC(=O)NC(C)(C)C)n1C1CCCCC1 | 10.9%
C=CCOc1ccc(C2OC34CCCCC3C(C#N)(C#N)C2(C#N)C(=N)O4)cc1 (configuration not stated) | 0.84%
Cc1ccc(C(C)NC(=O)c2cccs2)cc1C (configuration not stated) | 174% (active)
O=C(Cn1cnc2ccccc2c1=O)c1ccc(Br)cc1 | 102% (active)
NC(=O)c1ccccc1N/C=C/C(=O)c1ccc(Cl)cc1Cl | 1.35%
C=CCOc1ccn(C)c(=O)n1 | 2.39%
Cc1ccc(C(=O)NN2C(=O)/C(=C/c3cccn3C)SC2=S)cc1 | 4.27%
O=C1CSC(=S)N1c1ccc(O)cc1 | 0.03%
COc1ccccc1N1CCN(C(=O)c2cn(-c3ccccc3)nc2-c2cccnc2)CC1 | 0.33%
CCOC(=O)C1=C(C)N=c2s/c(=C/c3ccc(OCC(=O)O)c(OC)c3)c(=O)n2C1c1ccc(Cl)cc1 (configuration not stated) | -0.04%
CN(CC(=O)N1CCN(c2ncccn2)CC1)S(=O)(=O)c1ccc(Cl)cc1 | 0%
CN1CC=C2C(C#N)=C(N)C(C#N)(C#N)C(CCc3ccccc3)C2C1 (configuration not stated) | 12.7% (active)

Structure (SMILES) | fluorescence artifact activation
COc1ccc(S(=O)(=O)Nc2cc(C)on2)cc1 | 26.7% (active)
Cc1ccccc1-n1nnnc1SCC(C)C | 32.8% (active)
CC1C2(C)OC(=N)C(C#N)(C(C)O2)C1(C#N)C#N (configuration not stated) | 0.64%
Cc1sc(NC(=O)CSc2nnc(C(C)C)n2C)c(C#N)c1C | 21.9% (active)
O=C(Nc1cccc2c1N(C(=O)c1ccco1)CCC2)c1ccco1 | 5.02%
CCN(CC)c1ccc(/C=C/c2cccc[n+]2C)c(OC)c1 | 22.6% (active)
O=C(NCC(=O)N(Cc1cccs1)C(C(=O)NC1CCCCC1)c1ccncc1)c1ccco1 (configuration not stated) | 0.04%
CN(/N=C/c1ccc(O)cc1O)c1ncc(C(F)(F)F)cc1Cl | 0.11%
CC1=Nc2ccccc2/C1=C/c1nc(-c2ccc(C)s2)oc1O | 0.4%
O=C(CSc1ccc(Cl)cc1)Nc1nnc(-c2cccc([N+](=O)[O-])c2)s1 | 0.01%
COc1ncnc2c1NC1=C(S2)C(=NCCC(=O)O)CC(C)(C)C1 | 19.4% (active)
N#CC1=C(N)OC2=C(CC/C2=C\c2ccccc2)C1c1ccccc1 (configuration not stated) | 1.94%
CN(Cc1ccccc1)C(=O)c1[nH]cnc1C(=O)NCc1ccccc1 | 12.7% (active)
Cc1ccc(OCc2ccc(C(=O)O)o2)cc1C | -0.09%
Cc1ccc(CN2CCN(Cc3ccc(-n4cccn4)cc3C)CC2CCO)cc1 (configuration not stated) | 37.2% (active)
COCCOC(=O)/C(=C/c1ccc(OC(=O)c2ccccc2)cc1)C(C)=O | 4.54%
COCCN(CCOC)Cc1c(O)ccc2c1O/C(=C\c1ccco1)C2=O | 0.11%
CCOC(=O)c1c(-c2ccccc2)csc1NC(=O)/C(C#N)=C\c1ccc(O)c(OC)c1 | 0.5%
CN1/C(=C\C=C2/SC(=S)N(CC(=O)O)C2=O)C(C)(C)c2ccccc21 | 0.11%
